Source: the M2OR odorant receptor database

What was measured:
Settings in all cases: stereoisomer not certain
UniProt L7N1Y8 = target: UniProt L7N1Y8
Method in brief: (§1)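 Each entry records the cell line, G-protein, co-transfected protein and tags used. Methods varied with the source, often transient luciferase assays in mammalian cell lines. A receptor–molecule pair is called responsive (active) if the original authors judged its signal statistically different from baseline and non-responsive (inactive) otherwise.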

UniProt L7N210 = target: T1, UniProt L7N210
T1 sequence (whole entry): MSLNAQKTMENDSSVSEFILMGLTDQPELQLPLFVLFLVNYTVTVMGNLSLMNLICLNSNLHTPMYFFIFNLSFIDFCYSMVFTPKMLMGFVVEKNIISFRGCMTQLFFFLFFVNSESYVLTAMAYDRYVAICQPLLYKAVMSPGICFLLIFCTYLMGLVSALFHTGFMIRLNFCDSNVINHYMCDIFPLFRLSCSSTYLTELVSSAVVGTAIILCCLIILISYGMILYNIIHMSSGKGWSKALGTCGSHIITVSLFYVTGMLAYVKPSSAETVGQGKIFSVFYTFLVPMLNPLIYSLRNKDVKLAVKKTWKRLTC
Method in brief: as §1

UniProt Q3KPB0 = target: T2, UniProt Q3KPB0
T2 sequence (whole entry): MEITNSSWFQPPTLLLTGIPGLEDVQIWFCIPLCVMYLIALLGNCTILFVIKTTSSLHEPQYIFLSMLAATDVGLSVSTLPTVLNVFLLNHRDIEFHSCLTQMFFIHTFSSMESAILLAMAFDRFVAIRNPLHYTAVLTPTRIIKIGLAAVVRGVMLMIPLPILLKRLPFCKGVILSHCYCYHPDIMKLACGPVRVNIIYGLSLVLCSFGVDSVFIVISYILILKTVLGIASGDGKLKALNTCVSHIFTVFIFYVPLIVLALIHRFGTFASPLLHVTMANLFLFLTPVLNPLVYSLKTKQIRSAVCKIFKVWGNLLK
Method in brief: as §1

UniProt Q3U0P3 = target: T3, UniProt Q3U0P3
T3 sequence (whole entry): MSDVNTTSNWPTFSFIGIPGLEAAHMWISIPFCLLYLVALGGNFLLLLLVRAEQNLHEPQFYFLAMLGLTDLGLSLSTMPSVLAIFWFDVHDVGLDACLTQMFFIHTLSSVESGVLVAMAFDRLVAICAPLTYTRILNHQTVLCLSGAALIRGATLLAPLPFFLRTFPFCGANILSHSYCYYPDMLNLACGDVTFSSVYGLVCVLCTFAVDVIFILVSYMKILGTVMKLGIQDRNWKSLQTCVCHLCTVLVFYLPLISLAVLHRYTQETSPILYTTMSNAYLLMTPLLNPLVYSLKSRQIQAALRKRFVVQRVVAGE
Method in brief: as §1

UniProt Q7TQU8 = target: T4, UniProt Q7TQU8
T4 sequence (whole entry): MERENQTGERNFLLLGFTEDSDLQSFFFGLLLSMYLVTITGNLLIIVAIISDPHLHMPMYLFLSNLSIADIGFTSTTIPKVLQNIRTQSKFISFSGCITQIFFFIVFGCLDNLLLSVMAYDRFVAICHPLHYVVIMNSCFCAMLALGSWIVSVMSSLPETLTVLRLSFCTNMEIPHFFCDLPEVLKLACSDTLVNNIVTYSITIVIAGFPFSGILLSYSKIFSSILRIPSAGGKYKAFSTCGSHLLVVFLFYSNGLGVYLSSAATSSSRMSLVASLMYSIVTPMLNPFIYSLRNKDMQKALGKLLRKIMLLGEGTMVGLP
Method in brief: as §1

UniProt Q7TQV4 = target: T5, UniProt Q7TQV4
T5 sequence (whole entry): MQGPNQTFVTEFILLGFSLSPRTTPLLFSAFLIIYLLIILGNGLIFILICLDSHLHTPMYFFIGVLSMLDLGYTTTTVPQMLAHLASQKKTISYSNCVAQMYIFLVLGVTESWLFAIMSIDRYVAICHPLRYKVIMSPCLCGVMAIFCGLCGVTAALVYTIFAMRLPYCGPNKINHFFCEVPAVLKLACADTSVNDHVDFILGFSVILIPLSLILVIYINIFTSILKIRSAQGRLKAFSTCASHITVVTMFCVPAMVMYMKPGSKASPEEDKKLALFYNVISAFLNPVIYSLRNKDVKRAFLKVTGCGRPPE
Method in brief: as §1

UniProt L7MU75 = target: T6, UniProt L7MU75
T6 sequence (whole entry): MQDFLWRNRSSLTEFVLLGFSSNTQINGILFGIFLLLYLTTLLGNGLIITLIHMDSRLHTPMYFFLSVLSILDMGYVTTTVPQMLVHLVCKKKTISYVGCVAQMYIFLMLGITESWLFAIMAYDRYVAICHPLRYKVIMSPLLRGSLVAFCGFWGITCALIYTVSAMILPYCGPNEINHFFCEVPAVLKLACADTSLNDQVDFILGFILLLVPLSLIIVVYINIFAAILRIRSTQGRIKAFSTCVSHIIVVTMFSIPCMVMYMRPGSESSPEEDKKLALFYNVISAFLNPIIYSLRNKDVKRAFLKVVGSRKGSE
Method in brief: as §1

UniProt L7N0P5 = target: T7, UniProt L7N0P5
T7 sequence (whole entry): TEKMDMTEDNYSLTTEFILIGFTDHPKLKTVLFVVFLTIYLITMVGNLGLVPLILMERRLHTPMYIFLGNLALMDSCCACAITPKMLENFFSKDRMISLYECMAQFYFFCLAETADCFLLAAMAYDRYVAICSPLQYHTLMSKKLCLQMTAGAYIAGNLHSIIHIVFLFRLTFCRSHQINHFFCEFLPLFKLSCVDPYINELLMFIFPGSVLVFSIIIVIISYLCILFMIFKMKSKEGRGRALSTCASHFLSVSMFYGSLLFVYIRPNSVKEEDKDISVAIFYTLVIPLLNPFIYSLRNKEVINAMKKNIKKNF
Method in brief: as §1

UniProt Q7TQR7 = target: UniProt Q7TQR7
Chain of UniProt Q7TQR7 (Q7TQR7 as listed by the source): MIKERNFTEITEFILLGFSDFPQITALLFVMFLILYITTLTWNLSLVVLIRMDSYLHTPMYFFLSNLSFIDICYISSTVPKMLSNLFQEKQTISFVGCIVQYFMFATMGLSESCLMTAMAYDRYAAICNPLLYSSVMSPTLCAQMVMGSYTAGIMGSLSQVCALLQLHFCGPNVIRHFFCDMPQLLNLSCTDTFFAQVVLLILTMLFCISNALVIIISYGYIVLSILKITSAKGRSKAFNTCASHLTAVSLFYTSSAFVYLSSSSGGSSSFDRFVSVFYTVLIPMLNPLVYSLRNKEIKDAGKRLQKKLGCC
Method in brief: as §1

UniProt Q7TQR9 = target: UniProt Q7TQR9
Chain of UniProt Q7TQR9 (Q7TQR9 as listed by the source): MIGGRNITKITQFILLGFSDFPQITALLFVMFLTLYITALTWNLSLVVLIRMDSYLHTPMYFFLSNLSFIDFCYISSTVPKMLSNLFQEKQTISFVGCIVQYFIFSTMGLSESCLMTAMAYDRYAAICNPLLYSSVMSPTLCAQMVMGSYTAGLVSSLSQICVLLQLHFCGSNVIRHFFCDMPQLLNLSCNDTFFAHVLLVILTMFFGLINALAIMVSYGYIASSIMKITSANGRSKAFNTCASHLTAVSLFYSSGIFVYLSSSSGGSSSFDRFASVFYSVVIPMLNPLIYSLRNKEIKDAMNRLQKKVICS
Method in brief: as §1

Chain of UniProt L7N1Y8 (L7N1Y8 as listed by the source): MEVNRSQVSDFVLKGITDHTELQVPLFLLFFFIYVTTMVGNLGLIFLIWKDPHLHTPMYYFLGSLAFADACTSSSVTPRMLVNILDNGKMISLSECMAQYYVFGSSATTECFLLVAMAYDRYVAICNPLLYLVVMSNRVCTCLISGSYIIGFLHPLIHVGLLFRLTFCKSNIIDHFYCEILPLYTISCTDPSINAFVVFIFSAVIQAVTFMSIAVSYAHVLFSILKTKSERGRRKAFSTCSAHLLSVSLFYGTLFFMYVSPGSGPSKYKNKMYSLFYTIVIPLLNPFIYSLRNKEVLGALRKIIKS

Which “odorant receptor agonist call” value (UniProt L7N1Y8) does the source give for `O=C1CCOc2ccccc21` here?
Its value is “active”.

And the “odorant receptor agonist call” value (UniProt L7N210)?
The value was “active”.

And the “odorant receptor agonist call” value (UniProt Q3KPB0)?
Its value is “inactive”.

And the “odorant receptor agonist call” value (UniProt Q3U0P3)?
Its value is “inactive”.

And the “odorant receptor agonist call” value (UniProt Q7TQU8)?
Its value is “inactive”.

And the “odorant receptor agonist call” value (UniProt Q7TQV4)?
The value was “inactive”.

`CCCCOC(=O)C(C)OC(=O)CCC` (configuration not stated) was tested. Which “odorant receptor agonist call” value (UniProt L7N210) did it give?
The value was “inactive”.

And the “odorant receptor agonist call” value (UniProt Q7TQV4)?
Its value is “inactive”.

Which “odorant receptor agonist call” value (UniProt L7MU75) does the source give for `CCCCCCC(=O)[O-].[H+]` here?
The value was “inactive”.

What about the “odorant receptor agonist call” value (UniProt L7N210) of the same compound?
Its value is “inactive”.

What about the “odorant receptor agonist call” value (UniProt Q7TQV4) of the same compound?
Its value is “inactive”.

`CCC(C(=O)O)c1ccccc1` (configuration not stated) was tested. Which “odorant receptor agonist call” value (UniProt L7MU75) did it give?
The value was “inactive”.

And the “odorant receptor agonist call” value (UniProt L7N210)?
Its value is “inactive”.

What about the “odorant receptor agonist call” value (UniProt Q7TQV4) of the same compound?
Its value is “inactive”.

With `O=C1Cc2ccccc2O1` as the compound, how does the “odorant receptor agonist call” value (UniProt L7N210) read?
Its value is “inactive”.

What about the “odorant receptor agonist call” value (UniProt Q3KPB0) of the same compound?
Its value is “inactive”.

What about the “odorant receptor agonist call” value (UniProt Q3U0P3) of the same compound?
The value was “inactive”.

What about the “odorant receptor agonist call” value (UniProt Q7TQU8) of the same compound?
The value was “inactive”.

And the “odorant receptor agonist call” value (UniProt Q7TQV4)?
Its value is “active”.

For `Cc1cnc(C)cn1`, which “odorant receptor agonist call” value (UniProt L7N0P5) is on record?
The value was “active”.

`CCCO` was tested. Which “odorant receptor agonist call” value (UniProt L7MU75) did it give?
The value was “inactive”.

What about the “odorant receptor agonist call” value (UniProt L7N210) of the same compound?
Its value is “inactive”.

And the “odorant receptor agonist call” value (UniProt Q3U0P3)?
Its value is “inactive”.

What about the “odorant receptor agonist call” value (UniProt Q7TQU8) of the same compound?
The value was “inactive”.

Which “odorant receptor agonist call” value (UniProt L7MU75) does the source give for `CCC(=O)O` here?
Its value is “inactive”.

And the “odorant receptor agonist call” value (UniProt L7N210)?
Its value is “inactive”.

And the “odorant receptor agonist call” value (UniProt Q3KPB0)?
Its value is “inactive”.

And the “odorant receptor agonist call” value (UniProt Q3U0P3)?
The value was “inactive”.

What about the “odorant receptor agonist call” value (UniProt Q7TQU8) of the same compound?
The value was “inactive”.

And the “odorant receptor agonist call” value (UniProt Q7TQV4)?
The value was “inactive”.

Which results are given for `CC(=O)OCC=C(C)C`?
odorant receptor agonist call (UniProt L7MU75): inactive; odorant receptor agonist call (UniProt L7N210): inactive; odorant receptor agonist call (UniProt Q3KPB0): inactive; odorant receptor agonist call (UniProt Q3U0P3): inactive; odorant receptor agonist call (UniProt Q7TQU8): inactive; odorant receptor agonist call (UniProt Q7TQV4): active

Which “odorant receptor agonist call” value (UniProt L7N0P5) does the source give for `Cc1cnc(C)c(C)n1` here?
Its value is “active”.

What does the source list for `CC1CCCCCCCCCCCCC(=O)C1` (configuration not stated)?
odorant receptor agonist call (UniProt Q7TQR7): inactive; odorant receptor agonist call (UniProt Q7TQR9): inactive

With `CCCCC(=O)O` as the compound, how does the “odorant receptor agonist call” value (UniProt L7MU75) read?
The value was “inactive”.

What about the “odorant receptor agonist call” value (UniProt L7N210) of the same compound?
Its value is “inactive”.

And the “odorant receptor agonist call” value (UniProt Q3KPB0)?
The value was “inactive”.

What about the “odorant receptor agonist call” value (UniProt Q3U0P3) of the same compound?
The value was “inactive”.

What about the “odorant receptor agonist call” value (UniProt Q7TQU8) of the same compound?
Its value is “inactive”.

What about the “odorant receptor agonist call” value (UniProt Q7TQV4) of the same compound?
Its value is “inactive”.

How did the “odorant receptor agonist call” value (UniProt L7N0P5) turn out when `COc1nccnc1CC(C)C` was run?
Its value is “active”.

For `CCc1nccnc1C(C)=O`, which “odorant receptor agonist call” value (UniProt L7N0P5) is on record?
Its value is “active”.
